{"source": "ChEMBL document CHEMBL4177581", "about": "“The compound (3-{5-[(2,5-dimethoxyphenyl)amino]-1,3,4-thiadiazolidin-2-yl}-5,8-methoxy-2H-chromen-2-one) inhibits the prion protein conversion from PrPC to PrPSc with lower IC50 in ScN2a cells” (Bioorg Med Chem, 2017)", "key": {"Major prion protein [1]": {"target": "T1, Major prion protein (Mesocricetus auratus, UniProt P04273)", "T1 sequence (P04273 whole entry)": "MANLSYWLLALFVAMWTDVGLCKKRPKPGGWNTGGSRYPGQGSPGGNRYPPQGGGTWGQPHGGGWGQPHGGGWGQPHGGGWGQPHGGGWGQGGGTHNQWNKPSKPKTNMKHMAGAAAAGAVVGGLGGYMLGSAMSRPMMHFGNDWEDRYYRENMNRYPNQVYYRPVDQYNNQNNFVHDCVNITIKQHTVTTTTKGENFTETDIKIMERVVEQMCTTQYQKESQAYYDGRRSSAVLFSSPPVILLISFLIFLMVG", "assay": "Binding affinity to Syrian hamster PrPC assessed as inhibition of PrPC protein conversion to PrPSc by Western blot"}, "[2]": {"target": "Major prion protein (Mesocricetus auratus) (UniProt P04273)", "sequence (P04273 whole entry, the tested form may be a part)": "as the sequence (P04273 whole entry) above", "assay": "Binding affinity to Syrian hamster PrPC assessed as inhibition of PrPC protein conversion to PrPSc by measuring PrPSc level relative to untreated control", "parameters": "concentration or dose not given beside the values"}, "Major prion protein [3]": {"target": "T1, Major prion protein", "assay": "Binding affinity to Syrian hamster PrPC"}, "ScN2a": {"tested_on": "ScN2a", "assay": "Antiprion activity against mouse prion protein RML infected mouse ScN2a cells assessed as reduction in proteinase K-resistant PrPSc level at 10 to 100 uM incubated for 5 days followed by proteinase K digestion by Western blot method relative to control", "type": "cell-based", "how_it_was_run": "(§1)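 RML scrapie-infected mouse N2a (ScN2a) cells treated for 5 days at […]. Lysates were made in 0.5% NP-40/0.5% deoxycholate Tris-HCl pH 8 buffer and normalised to 1 mg/ml protein. They were digested with 20 µg/ml proteinase K for 1 h at 37 °C, stopped with PMSF, and pelleted at 100,000g. Pellets were immunoblotted with 6D11-biotin. DMSO and quinacrine controls set the normalised percent PrPSc change.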"}, "[4]": {"assay": "Antiprion activity against mouse prion protein RML infected mouse ScN2a cells assessed as reduction in proteinase K-resistant PrPSc level incubated for 5 days followed by proteinase K digestion by Western blot method relative to control", "type": "cell-based", "settings": "120 h", "how_it_was_run": "as §1"}, "[5]": {"target": "Major prion protein (Mesocricetus auratus) (UniProt P04273)", "assay": "Binding affinity to C-terminal 6x-His-tagged Syrian hamster PrPC (90 to 232 residues) by 15N-HSQC NMR spectroscopy", "how_it_was_run": "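Uniformly 15N-labelled Syrian hamster PrPC residues 90–232 was titrated with ligand at a 5:1 ligand/protein molar ratio. 15N-HSQC spectra were recorded, and binding was read as chemical shift changes and signal attenuation of residues.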"}}, "note": "Activity calls are given as the source filed them. No cut-off for these calls is given here.", "data": [{"smiles": "N#Cc1c(NC(=O)c2cc3c(s2)CCCC3)sc2c1CCCC2", "values": [{"measurement": "EC50", "setting": "Major prion protein [1]", "result": 7.17, "unit": "µM"}, {"measurement": "Activity", "setting": "[2]", "result": 66.9, "unit": "%"}]}, {"smiles": "O=C(CC1CNc2ccccc21)NC1CCc2ccccc2C1", "note": "(stereo unspecified)", "values": [{"measurement": "Kd", "setting": "Major prion protein [3]", "result": 48.6, "unit": "µM"}, {"measurement": "EC50", "setting": "Major prion protein [1]", "result": 7.25, "unit": "µM"}, {"measurement": "Activity", "setting": "[2]", "result": 55.3, "unit": "%"}]}, {"smiles": "O=C(CSc1ncnc2sc3c(c12)CCC3)NCC1CCCO1", "note": "(stereo unspecified)", "values": [{"measurement": "EC50", "setting": "Major prion protein [1]", "result": 7.02, "unit": "µM"}]}, {"smiles": "COc1ccc(-c2cnc(N)nc2-c2ccc(OC)cc2)cc1", "values": [{"measurement": "inhibition", "setting": "ScN2a", "result": "Active"}, {"measurement": "IC50", "setting": "[4]", "result": 35, "unit": "µM"}]}, {"smiles": "Cc1cccc2cc(C#N)c(N3CCCN(C(=O)C4CCC4)CC3)nc12", "values": [{"measurement": "EC50", "setting": "Major prion protein [1]", "result": 7.29, "unit": "µM"}, {"measurement": "Activity", "setting": "[2]", "result": 50.6, "unit": "%"}]}, {"smiles": "O=C(CN1CCc2ccccc21)[C@H]1COc2cc3c(cc21)CCC3", "values": [{"measurement": "Activity", "setting": "[2]", "result": 63.7, "unit": "%"}]}, {"smiles": "CCC(C)C(NC(=O)c1ccccc1)C(=O)N1CCc2ccccc21", "note": "(stereo unspecified)", "values": [{"measurement": "Kd", "setting": "Major prion protein [3]", "result": 51.2, "unit": "µM"}, {"measurement": "EC50", "setting": "Major prion protein [1]", "result": 7.43, "unit": "µM"}, {"measurement": "Activity", "setting": "[2]", "result": 36.8, "unit": "%"}, {"measurement": "Activity", "setting": "[5]", "result": "Active"}]}, {"smiles": "C[C@@H]1CCCCN1CC(=O)N[C@@H]1S[C@H]2CCCC[C@@H]2[C@H]1C#N", "values": [{"measurement": "EC50", "setting": "Major prion protein [1]", "result": 7.23, "unit": "µM"}, {"measurement": "Activity", "setting": "[2]", "result": 58.8, "unit": "%"}]}, {"smiles": "COc1ccc(-c2cnc(N)nc2C)cc1OC", "values": [{"measurement": "inhibition", "setting": "ScN2a", "result": "Active"}, {"measurement": "IC50", "setting": "[4]", "result": 35, "unit": "µM"}]}, {"smiles": "O=C(CN1C(=O)N[C@@]2(CCCc3ccccc32)C1=O)N1CCCCC1", "values": [{"measurement": "EC50", "setting": "Major prion protein [1]", "result": 7.17, "unit": "µM"}, {"measurement": "Activity", "setting": "[2]", "result": 67.1, "unit": "%"}]}, {"smiles": "Cc1cc2cc3c(cc2nc1SCCN1CCCCC1)OCCO3", "values": [{"measurement": "Kd", "setting": "Major prion protein [3]", "result": 50.8, "unit": "µM"}, {"measurement": "EC50", "setting": "Major prion protein [1]", "result": 7.32, "unit": "µM"}, {"measurement": "Activity", "setting": "[2]", "result": 47.4, "unit": "%"}]}, {"smiles": "O=C(CCc1nc2ccccc2c(=O)[nH]1)NC1CCCc2ccccc21", "note": "(stereo unspecified)", "values": [{"measurement": "EC50", "setting": "Major prion protein [1]", "result": 7.18, "unit": "µM"}, {"measurement": "Activity", "setting": "[2]", "result": 65, "unit": "%"}]}, {"smiles": "CCC[C@@H]1Nc2ccccc2N1CC(=O)N1CCCc2ccccc21", "values": [{"measurement": "EC50", "setting": "Major prion protein [1]", "result": 7.17, "unit": "µM"}, {"measurement": "Activity", "setting": "[2]", "result": 67.2, "unit": "%"}]}, {"smiles": "CC1Cc2ccccc2N1C(=O)COc1ncnc2sccc12", "note": "(stereo unspecified)", "values": [{"measurement": "EC50", "setting": "Major prion protein [1]", "result": 7.17, "unit": "µM"}, {"measurement": "Activity", "setting": "[2]", "result": 67.4, "unit": "%"}]}, {"smiles": "COc1ccc(OC)c(-c2nc(NC(=O)c3cc(OC)c(OC)c(OC)c3)sc2C)c1", "values": [{"measurement": "inhibition", "setting": "ScN2a", "result": "Active"}, {"measurement": "Kd", "setting": "Major prion protein [3]", "result": 185, "unit": "µM"}, {"measurement": "IC50", "setting": "[4]", "result": 75, "unit": "µM"}]}, {"smiles": "O=C(N[C@@H]1CCc2ccccc2C1)C(=O)O[C@@H]1C=CCc2ccccc21", "values": [{"measurement": "EC50", "setting": "Major prion protein [1]", "result": 7.27, "unit": "µM"}, {"measurement": "Activity", "setting": "[2]", "result": 53, "unit": "%"}]}, {"smiles": "O=C(CN1C(=O)COc2ccccc21)N1CCCc2ccccc21", "values": [{"measurement": "EC50", "setting": "Major prion protein [1]", "result": 7.24, "unit": "µM"}, {"measurement": "Activity", "setting": "[2]", "result": 57.5, "unit": "%"}]}, {"smiles": "CC1CCCCC1NC(=O)COc1ncnc2sc3c(c12)CCC3", "note": "(stereo unspecified)", "values": [{"measurement": "EC50", "setting": "Major prion protein [1]", "result": 7.16, "unit": "µM"}, {"measurement": "Activity", "setting": "[2]", "result": 68.8, "unit": "%"}]}, {"smiles": "O=C(CN1C(=O)c2cccc3cccc1c23)N[C@@H]1C[C@H]2CC[C@@H]1C2", "values": [{"measurement": "EC50", "setting": "Major prion protein [1]", "result": 7.18, "unit": "µM"}, {"measurement": "Activity", "setting": "[2]", "result": 65, "unit": "%"}]}, {"smiles": "Cc1cccc2cc3c(N)c(C(=O)NC4CCCC4)sc3nc12", "values": [{"measurement": "EC50", "setting": "Major prion protein [1]", "result": 7.37, "unit": "µM"}, {"measurement": "Activity", "setting": "[2]", "result": 41.9, "unit": "%"}]}, {"smiles": "COc1ccc(-c2nc(N)sc2-c2ccc(OC)cc2)cc1", "values": [{"measurement": "inhibition", "setting": "ScN2a", "result": "Active"}, {"measurement": "Kd", "setting": "Major prion protein [3]", "result": 15.5, "unit": "µM"}, {"measurement": "IC50", "setting": "[4]", "result": "> 100", "unit": "µM"}]}, {"smiles": "CCCCNc1nc2ccccc2n1CC(=O)N1CCc2ccccc21", "values": [{"measurement": "EC50", "setting": "Major prion protein [1]", "result": 7.42, "unit": "µM"}, {"measurement": "Activity", "setting": "[2]", "result": 37.3, "unit": "%"}]}, {"smiles": "CN1/C(=C/C(=O)Nc2cccs2)c2ccccc2CC1(C)C", "values": [{"measurement": "EC50", "setting": "Major prion protein [1]", "result": 7.24, "unit": "µM"}, {"measurement": "Activity", "setting": "[2]", "result": 57.4, "unit": "%"}]}, {"smiles": "C=CNC(=O)NC(C)=O", "values": [{"measurement": "EC50", "setting": "Major prion protein [1]", "result": 7.24, "unit": "µM"}, {"measurement": "Activity", "setting": "[2]", "result": 56.7, "unit": "%"}]}, {"smiles": "COc1ccc(-c2nc(N)sc2C)c(OC)c1", "values": [{"measurement": "inhibition", "setting": "ScN2a", "result": "Active"}, {"measurement": "IC50", "setting": "[4]", "result": 35, "unit": "µM"}]}, {"smiles": "O=C(COC(=O)c1c2c(nc3ccccc13)CCC2)NC1CCCC1", "values": [{"measurement": "EC50", "setting": "Major prion protein [1]", "result": 7.2, "unit": "µM"}, {"measurement": "Activity", "setting": "[2]", "result": 62.9, "unit": "%"}]}, {"smiles": "COc1ccc(OC)c(Nc2nnc(-c3cc4cccc(OC)c4oc3=O)s2)c1", "values": [{"measurement": "inhibition", "setting": "ScN2a", "result": "Active"}, {"measurement": "Kd", "setting": "Major prion protein [3]", "result": 46.4, "unit": "µM"}, {"measurement": "IC50", "setting": "[4]", "result": 20, "unit": "µM"}]}, {"smiles": "O=C(NC1CCCC1)C1CCCN1C(=O)Nc1ccccc1", "note": "(stereo unspecified)", "values": [{"measurement": "EC50", "setting": "Major prion protein [1]", "result": 7.19, "unit": "µM"}, {"measurement": "Activity", "setting": "[2]", "result": 63.2, "unit": "%"}]}]}
